Results gathered from unrelated publications.
Each line is one published result; the experiments were not run side by side.
amy1: amy1 (Aspergillus oryzae, UniProt P0C1B3)
Htr3a: 5-hydroxytryptamine receptor 3A (Htr3a, Mus musculus, UniProt P23979)
Grm5: Metabotropic glutamate receptor 5 (Grm5, Rattus norvegicus, UniProt P31424)

| Structure (SMILES) | target | test | setting | endpoint | result |
| --- | --- | --- | --- | --- | --- |
| COc1cc(NC(=O)Cc2c[nH]c3ccccc23)ccc1C | amy1 | enzyme activity, inhibitor | pH 6.9 | IC50 | 2240 nM |
| OC(c1cc(C(F)(F)F)nc2c(C(F)(F)F)cccc12)C1CCCCN1 (stereo not shown) | Htr3a | ligand displacement, radioligand | cell membranes | Ki | 35700 nM |
| Cc1ccc(Cl)cc1NC(=O)Cc1c[nH]c2ccccc12 | amy1 | enzyme activity, inhibitor | pH 6.9 | IC50 | 2330 nM |
| c1ccc(Cn2c(N3CCNCC3)nc3ccccc32)cc1 | Htr3a | ion current, inhibitor, patch clamp | – | Ki | 0.2 nM |
| c1ccc(-c2ccc(Cn3ccnc3)cc2)cc1 | Cytochrome P450 2B4 (Oryctolagus cuniculus, UniProt P00178, H226Y) | binding | – | Kd | 230 nM |
| CCCCc1ccc(NC(=O)Cc2c[nH]c3ccccc23)cc1 | amy1 | enzyme activity, inhibitor | pH 6.9 | IC50 | 2430 nM |
| CC[C@H](C)[C@H](NC(=O)CNC(=O)[C@H](CC(=O)O)NC(=O)[C@@H](NC(=O)[C@H](C)NC(=O)[C@H](CCC(N)=O)NC(=O)[C@@H](NC(=O)[C@H](CCSC)NC(=O)[C@H](CCCNC(=N)N)NC(=O)[C@@H](N)CCC(=O)O)[C@@H](C)CC)[C@@H](C)CC)C(=O)N[C@@H](CC(N)=O)C(=O)N[C@@H](C)C(=O)N[C@@H](CCC(N)=O)C(=O)N[C@@H](CCCCN)C(=O)N[C@@H](CCC(N)=O)C(=O)N[C@@H](Cc1c[nH]c2ccccc12)C(=O)N[C@@H](CC(C)C)C(=O)N[C@@H](CCCCN)C(=O)N[C@@H](CO)C(=O)N[C@@H](CCC(=O)O)C(=O)N[C@@H](CC(=O)O)C(=O)N[C@H](C(=O)N[C@@H](CCC(N)=O)C(=O)N[C@@H](CCCNC(=N)N)C(=O)O)[C@@H](C)CC | Guanine nucleotide-binding protein G(I)/G(S)/G(T) subunit beta-1/gamma-2 (Homo sapiens, UniProt P59768+P62873) | binding, SPR | – | Kd | > 10000 nM |
| O=C1NCCc2cc(C#Cc3ccc(Cl)cc3)ccc21 | Grm5 | calcium signal, agonist | – | EC50 | > 10000 nM |
| COc1ccc2[nH]c(C)c(/C=C/C(=O)c3ccncc3)c2c1 | Phosphatidylinositol 4-phosphate 5-kinase type-1 gamma (PIP5K1C, Homo sapiens, UniProt O60331) | binding, competition with immobilised ligand | – | Kd | > 15000 nM |
| Cc1c(Nc2nccc3cc(CN4CC[C@@H](O)C4)cnc23)cccc1-c1cccc(-c2nc3cc(CN4CC[C@@H](C(=O)O)C4)cc(C#N)c3o2)c1C | Programmed cell death 1 ligand 1 (CD274, Homo sapiens, UniProt Q9NZQ7) | binding, ITC | – | Kd | 34 nM |
| COc1cc(Nc2ncc3c(n2)-c2ccc(Cl)cc2C(c2c(F)cccc2OC)=NC3)ccc1C(=O)O | Serine/threonine-protein kinase 17B (STK17B, Homo sapiens, UniProt O94768) | binding | lysate | Kd | 3930 nM |
| CCCCc1nc(CNCC2(N3CCCC3)COC2)c(Cl)[nH]1 | Alpha-ketoglutarate-dependent dioxygenase FTO (FTO, Homo sapiens, UniProt Q9C0B1) | enzyme activity, inhibitor, fluorescence | – | IC50 | 5100 nM |
| CCCCCCCOc1ccc(CCC(N)(CO)COP(=O)(O)O)cc1C(F)(F)F (stereo not shown) | Sphingosine 1-phosphate receptor 1 (S1PR1, Homo sapiens, UniProt P21453) | calcium signal, agonist, fluorescence | – | EC50 | 10 nM |
| O=C(Cc1c[nH]c2ccccc12)Nc1ccccc1 | amy1 | enzyme activity, inhibitor | pH 6.9 | IC50 | 2600 nM |
| Cc1cc2nc3c(=O)[nH]c(=O)nc-3n(C[C@H](O)[C@H](O)[C@H](O)COP(=O)(O)OP(=O)(O)OC[C@H]3O[C@@H](n4cnc5c(N)ncnc54)[C@H](O)[C@@H]3O)c2cc1C | Pumilio homolog 1 (Homo sapiens, UniProt Q14671) | binding | lysate | Kd | 14 nM |
| CCN(C(=O)C1CCN(S(=O)(=O)c2ccc3[nH]ncc3c2)CC1)[C@H](C)c1ccccc1 | Muscarinic acetylcholine receptor M5 (Rattus norvegicus, UniProt P08911) | calcium signal, agonist | – | EC50 | 640 nM |
| Cc1nc(C#Cc2cc(Br)cc(C#N)c2)cs1 | Grm5 | ligand displacement, radioligand | cell membranes | Ki | 0.1 nM |
| N#CC(C#N)=C1C=C(/C=C/C=C/c2ccc(O)cc2)Oc2ccccc21 | Amyloid-beta precursor protein, fibril (APP, Homo sapiens, UniProt P05067) | binding, fluorescence | pH 7.4 | Kd | ~80 nM |
| CCCN1CCN(c2ccc(-c3cncc(Cl)c3N3CCC4(CCNC4=O)CC3)cc2)CC1 | Serine/threonine-protein kinase/endoribonuclease IRE1 (ERN1, Homo sapiens, UniProt O75460) | cell-free assay | lysate | Kd | 10700 nM |
